Source: ChEMBL document CHEMBL4152315, “Rational modification of a lead molecule: Improving the antifungal activity of indole - triazole - amino acid conjugates” (Eur J Med Chem, 2018)
In brackets after ≈: the same amount, converted by molar mass.

Columns and labels:
Candida albicans [1] = test: Antifungal activity against Candida albicans MTCC 3958 assessed as zone of growth inhibition after 48 hrs; type: functional
Outline: (§1)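 Agar well diffusion: Malt Yeast Agar (C. albicans) or Czapek Yeast Extract Agar (A. niger) swabbed with 100 µL inoculum at 1×10^5 CFU/mL; 6 mm wells filled with 128 µg/50 µL compound in 5% DMSO (10% DMSO for poorly soluble ones). DMSO negative controls, fluconazole reference. 28 °C for 48 h; zone of inhibition as mean of triplicates.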

Candida albicans [2] = test: Antifungal activity against Candida albicans MTCC 3958 after 48 hrs; type: functional; conditions: MTCC 3958, 48 h
Outline: (§2)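 Broth tube dilution MIC: tested at 128, 64, 32, 16 and 8 μg/mL; Yeast Malt Broth for C. albicans, Czapek Dox Broth for A. niger. Inoculum 1×10³ CFU/mL final; 5% DMSO negative control, fluconazole reference. Incubated dark on rotary shaker (180 rpm), 28 °C, 48 h (C. albicans) or 72 h (A. niger); lowest concentration preventing visible growth recorded.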

Aspergillus niger [3] = test: Antifungal activity against Aspergillus niger MTCC 9933 assessed as zone of growth inhibition after 48 hrs; type: functional; outline: as §1
Aspergillus niger [4] = test: Antifungal activity against Aspergillus niger MTCC 9933 after 72 hrs; type: functional; conditions: MTCC 9933, 72 h; outline: as §2
Erythrocyte = test: Cytotoxicity against sheep RBC assessed as cell viability at 1 mg/ml after 24 hrs by MTT assay relative to control; type: cell-based, Ovis aries
Outline: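 Sheep blood mixed 10:3 with Alsever's solution. Plasma was removed by centrifugation, and cells were washed three times in 1X PBS and diluted to 1×10^5 cells/mL. Cells were preincubated 24 h at 37 °C, then exposed to compound for 24 h at 37 °C. MTT (5 mg/ml stock) was added for 4 h, formazan was dissolved in DMSO, and A595 was read. Control wells received 10% DMSO diluent.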

| SMILES | inhibition zone (IZ) (Candida albicans [1]) [mm] | MIC90 (Candida albicans [2]) [mg/L] | inhibition zone (IZ) (Aspergillus niger [3]) [mm] | MIC90 (Aspergillus niger [4]) [mg/L] | Activity (Erythrocyte) |
| --- | --- | --- | --- | --- | --- |
| COC(=O)CNC(=O)C(=O)c1c[nH]c2ccccc12 | 10 | 128 (≈ 492 µM) | – | – | – |
| O=C(O)CC[C@H](NC(=O)C(=O)c1cn(Cc2cn(Cc3ccccc3)nn2)c2ccccc12)C(=O)O | 14 | 32 (≈ 65.4 µM) | 12 | > 32 | – |
| O=C(O)CNC(=O)C(=O)c1cn(Cc2cn(Cc3ccccc3)nn2)c2ccccc12 | 13 | 32 (≈ 76.7 µM) | 10 | 128 (≈ 307 µM) | – |
| COC(=O)[C@H](Cc1ccc(O)cc1)NC(=O)C(=O)c1cn(Cc2cn(Cc3ccccc3)nn2)c2ccccc12 | 8 | 128 (≈ 238 µM) | 10 | 128 (≈ 238 µM) | – |
| C#CCn1cc(C(=O)C(=O)N[C@@H](CC(=O)OC)C(=O)OC)c2ccccc21 | 13 | 64 (≈ 173 µM) | – | – | – |
| C#CCn1cc(C(=O)C(=O)N[C@@H](Cc2ccc(O)cc2)C(=O)OC)c2ccccc21 | 11 | 64 (≈ 158 µM) | 10 | 128 (≈ 317 µM) | – |
| O=C(N[C@@H](Cc1ccc(OCc2cn(Cc3ccccc3)nn2)cc1)C(=O)O)C(=O)c1cn(Cc2cn(Cc3ccccc3)nn2)c2ccccc12 | 16 | 16 (≈ 23 µM) | 15 | 32 (≈ 46.1 µM) | Non-Toxic |
| COC(=O)[C@H](Cc1c[nH]c2ccccc12)NC(=O)C(=O)c1cn(Cc2cn(Cc3ccccc3)nn2)c2ccccc12 | 9 | 128 (≈ 228 µM) | 12 | 64 (≈ 114 µM) | – |
| COC(=O)C[C@H](NC(=O)C(=O)c1c[nH]c2ccccc12)C(=O)OC | 15 | 32 (≈ 96.3 µM) | 13 | 64 (≈ 193 µM) | – |
| C#CCn1cc(C(=O)C(=O)N[C@@H](Cc2c[nH]c3ccccc23)C(=O)OC)c2ccccc21 | 10 | 128 (≈ 299 µM) | 9 | > 128 | – |
| COC(=O)CC[C@H](NC(=O)C(=O)c1c[nH]c2ccccc12)C(=O)OC | – | – | 9 | > 128 | – |
| O=C(O)C[C@H](NC(=O)C(=O)c1cn(Cc2cn(Cc3ccccc3)nn2)c2ccccc12)C(=O)O | 15 | 32 (≈ 67.3 µM) | 13 | 64 (≈ 135 µM) | – |
| COC(=O)CC[C@H](NC(=O)C(=O)c1cn(Cc2cn(Cc3ccccc3)nn2)c2ccccc12)C(=O)OC | 10 | 64 (≈ 124 µM) | 11 | 64 (≈ 124 µM) | – |
| COC(=O)[C@H](Cc1ccc(O)cc1)NC(=O)C(=O)c1c[nH]c2ccccc12 | – | – | 9 | > 128 | – |
| COC(=O)[C@H](Cc1ccc(OCc2cn(Cc3ccccc3)nn2)cc1)NC(=O)C(=O)c1cn(Cc2cn(Cc3ccccc3)nn2)c2ccccc12 | – | – | 13 | 64 (≈ 90.3 µM) | – |
| C#CCn1cc(C(=O)C(=O)N[C@@H](CCC(=O)OC)C(=O)OC)c2ccccc21 | 9 | 128 (≈ 333 µM) | – | – | – |
| C#CCOc1ccc(C[C@H](NC(=O)C(=O)c2cn(CC#C)c3ccccc23)C(=O)OC)cc1 | 13 | 64 (≈ 145 µM) | 13 | 64 (≈ 145 µM) | – |
| O=C(N[C@@H](Cc1ccc(O)cc1)C(=O)O)C(=O)c1cn(Cc2cn(Cc3ccccc3)nn2)c2ccccc12 | 15 | 16 (≈ 30.6 µM) | 13 | > 32 | – |
| COC(=O)[C@H](Cc1c[nH]c2ccccc12)NC(=O)C(=O)c1c[nH]c2ccccc12 | 14 | 32 (≈ 82.2 µM) | – | – | – |
| COC(=O)CNC(=O)C(=O)c1cn(Cc2cn(Cc3ccccc3)nn2)c2ccccc12 | 12 | 64 (≈ 148 µM) | 11 | 64 (≈ 148 µM) | – |
| C#CCn1cc(C(=O)C(=O)NCC(=O)OC)c2ccccc21 | 11 | 64 (≈ 215 µM) | – | – | – |
| O=C(N[C@@H](Cc1c[nH]c2ccccc12)C(=O)O)C(=O)c1cn(Cc2cn(Cc3ccccc3)nn2)c2ccccc12 | 14 | 32 (≈ 58.5 µM) | 14 | > 32 | – |
| COC(=O)C[C@H](NC(=O)C(=O)c1cn(Cc2cn(Cc3ccccc3)nn2)c2ccccc12)C(=O)OC | 11 | 128 (≈ 254 µM) | – | – | – |
| OC(Cn1cncn1)(Cn1cncn1)c1ccc(F)cc1F [FLUCONAZOLE] | 19 | 16 (≈ 52.2 µM) | 18 | 8 (≈ 26.1 µM) | – |
